Article PMC6410374 (Biomaterials science, 2019)
pKd: −log10 of the molar value.

What was measured:
[1] = Congo red absorbance / fibrillization; format: physicochemical; conditions: EAK: upon exposure to high ionic strengths
Method in brief: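 Congo red (1×, diluted from 10X stock in PBS) incubated with peptide for at least 1 h. Absorbance scanned across 400–600 nm on a microplate reader with 0 ms settle time. Peak position and shift read from spectra, with repeat scans over time.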

[2] = target: fluorescein-labeled rabbit polyclonal IgG (Oryctolagus cuniculus, UniProt P01870); test: Microplate-based titration of IgG against Z15_EAK/EAK coacervate; format: binding; conditions: constant concentration of EAK; data not shown
Sequence of fluorescein-labeled rabbit polyclonal IgG (P01870 101-323 limits assumed): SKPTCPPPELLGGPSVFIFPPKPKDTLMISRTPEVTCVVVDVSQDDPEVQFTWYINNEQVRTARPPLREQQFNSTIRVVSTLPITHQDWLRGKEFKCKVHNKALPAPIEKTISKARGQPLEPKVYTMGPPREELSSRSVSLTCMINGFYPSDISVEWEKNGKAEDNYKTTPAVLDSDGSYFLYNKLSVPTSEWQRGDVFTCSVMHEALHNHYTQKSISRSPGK

IgG^800 = test: In vivo IgG^800 retention in mouse footpads; set-up: species or system C57BL/6 mice
Method in brief: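 Female C57BL/6 mice, 8–12 weeks old, under isoflurane (5% induction, 3% maintenance). Fluorescent IgG800 premixed with peptide coacervate or EAK was injected subcutaneously into one footpad (28G needle) without hair removal. Imaged before injection and every two days with near-infrared imaging at 255 μm resolution. Injection-site ROI was normalized to a non-injected background ROI; the 5-min signal was set as 100% (0.065 μg/μl). Ex vivo scans were taken at 800 channel.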

humans = conditions: very low doses; idiosyncratic thrombocytopenia purpura; ref [13]; cited from earlier work
[3] = test system: CD8 T cells from humans exposed to the human polyomavirus 2 protein; conditions: T cells of patients exposed to the virus; HLA-A*0201; ref [35]; cited from earlier work
IgG = conditions: read-out: binding constant for IgG; ref [20]; cited from earlier work

## AEAEAKAKAEAEAKAK
[1]
  fibril formation kinetics: almost instantaneously
[2]
  affinity constants of IgG titrated against EAK: ambiguous affinity constants
IgG^800; after 4 days, 5 min signal = 100%
  IgG^800 retained in footpad: 8%
IgG^800; footpad injection, day 28
  antibody in draining lymph node: found in the draining lymph node

## PRTX-100: Highly purified SpA developed as a therapeutic for idiosyncratic thrombocytopenia purpura
humans
  safety in phase-I clinical trials: safe

## RIPLPNLNEDLTCGN
[3]
  T cell recall in vitro: recalled in vitro

## SpA: 42-kDa protein consisting of five homologous Fc-binding domains (E, D, A, B and C)
IgG
  pKd: ~7.70
